Experiment [1] concerns the target T1, Tyrosine-protein phosphatase non-receptor type 2 (Homo sapiens, UniProt P17706).
T1 sequence (P17706 whole entry): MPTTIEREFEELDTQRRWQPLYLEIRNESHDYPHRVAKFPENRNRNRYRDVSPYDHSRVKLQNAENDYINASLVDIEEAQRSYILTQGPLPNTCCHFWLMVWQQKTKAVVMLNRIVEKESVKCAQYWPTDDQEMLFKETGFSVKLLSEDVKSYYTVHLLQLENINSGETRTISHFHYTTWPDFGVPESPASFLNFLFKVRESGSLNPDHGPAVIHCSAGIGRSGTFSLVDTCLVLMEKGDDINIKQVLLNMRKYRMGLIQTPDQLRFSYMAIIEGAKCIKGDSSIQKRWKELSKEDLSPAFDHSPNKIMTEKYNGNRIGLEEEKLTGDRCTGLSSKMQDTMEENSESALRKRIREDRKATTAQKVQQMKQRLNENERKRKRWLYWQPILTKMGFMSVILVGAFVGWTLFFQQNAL
The experiment is described as follows: Inhibition of human N-terminal His6-tagged TCPTP catalytic domain (1 to 336 residues) expressed in Escherichia coli strain Rosetta2 (DE3) using DiFMUP as substrate preincubated for 10 mins followed by substrate addition and measured after 10 mins by fluorescence assay. The method in brief:
(§1)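 Tag-cleaved, SEC-purified enzyme at 1 nM, preincubated 10 min with compound at 15 concentrations from 0–500 μM (5% DMSO final) in 25 mM Bis-Tris propane pH 7.5, 50 mM NaCl, 2 mM EDTA. DiFMUP added at each construct's Km (10, 7, 10, 9 μM for PTP1B1−298, PTP1B1−393, TCPTP1−296, TCPTP1−336). Read ex 358/em 455 nm continuously 10 min at 37 °C; triplicate; log(inhibitor)-response fit.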

The target in experiment [2] is T2, Tyrosine-protein phosphatase non-receptor type 1 (Homo sapiens, UniProt P18031).
T2 sequence (P18031 whole entry): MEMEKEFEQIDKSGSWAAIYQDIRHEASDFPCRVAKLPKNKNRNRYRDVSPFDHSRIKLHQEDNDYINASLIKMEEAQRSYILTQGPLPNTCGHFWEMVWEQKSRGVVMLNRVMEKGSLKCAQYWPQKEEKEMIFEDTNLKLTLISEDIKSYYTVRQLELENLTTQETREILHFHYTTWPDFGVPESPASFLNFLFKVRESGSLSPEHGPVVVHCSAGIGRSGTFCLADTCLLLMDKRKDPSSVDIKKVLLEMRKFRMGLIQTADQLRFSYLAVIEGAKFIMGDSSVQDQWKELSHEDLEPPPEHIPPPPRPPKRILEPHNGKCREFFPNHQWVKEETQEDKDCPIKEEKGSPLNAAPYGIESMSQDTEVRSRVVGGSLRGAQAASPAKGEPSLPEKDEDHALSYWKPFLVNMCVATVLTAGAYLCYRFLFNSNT
Nature of the experiment: Inhibition of human N-terminal His6-tagged PTP1B catalytic domain (1 to 393 residues) expressed in Escherichia coli strain Rosetta2 (DE3) using DiFMUP as substrate preincubated for 10 mins followed by substrate addition and measured after 10 mins by fluorescence assay. The method in brief:
as §1

Experiment [3] deals with T3, Tyrosine-protein phosphatase non-receptor type 2 (Homo sapiens) (UniProt P17706).
T3 sequence (whole entry): T1 sequence (P17706 whole entry)
The experiment is described as follows: Inhibition of human N-terminal His6-tagged TCPTP catalytic domain (1 to 336 residues) expressed in Escherichia coli strain Rosetta2 (DE3) at 500 uM using DiFMUP as substrate preincubated for 10 mins followed by substrate addition and measured after 10 mins by fluorescence assay.

The target of experiment [4] is T4, Tyrosine-protein phosphatase non-receptor type 1 (Homo sapiens) (UniProt P18031).
T4 sequence (whole entry): T2 sequence (P18031 whole entry)
The experiment is described as follows: Inhibition of human N-terminal His6-tagged PTP1B catalytic domain (1 to 393 residues) expressed in Escherichia coli strain Rosetta2 (DE3) at 500 uM using DiFMUP as substrate preincubated for 10 mins followed by substrate addition and measured after 10 mins by fluorescence assay.

Consider three compounds from ChEMBL document CHEMBL4371044, “Celastrol Promotes Weight Loss in Diet-Induced Obesity by Inhibiting the Protein Tyrosine Phosphatases PTP1B and TCPTP in the Hypothalamus” (J Med Chem, 2018).

The structures appear in SMILES notation. The source made the active and inactive calls. No cut-off for these calls is given here.

What is called IC50 is the concentration needed to halve the response being measured. Take `Nc1ccc(NC(=O)C(=O)O)cc1`: the figures for the IC50 in experiment [1] and in experiment [2] were 478 µM and 910 µM, respectively.

As for `CC1=C(CO)C(=O)O[C@@H]([C@@H](C)[C@H]2CC[C@H]3[C@@H]4C[C@H]5O[C@]56[C@@H](O)C=CC(=O)[C@]6(C)[C@H]4CC[C@]23C)C1`, the inhibition result in experiment [3] and in experiment [4] was “inactive” in each case.

On to `Cc1c(O)c(O)cc2c1CC=C1[C@@]2(C)CC[C@@]2(C)[C@@H]3C[C@](C)(C(=O)O)CC[C@]3(C)CC[C@]12C`, for which the inhibition result in experiment [3] and in experiment [4] was “Active” throughout.
